Measured values as given in ChEMBL document CHEMBL2390917, “Synthesis and biological evaluation of 2-(5-methyl-4-phenyl-2-oxopyrrolidin-1-yl)-acetamide stereoisomers as novel positive allosteric modulators of sigma-1 receptor” (Bioorg Med Chem, 2013).
The source made the active and inactive calls. The rule behind the calls is not given here.

Tests used:
[1] = organism: Homo sapiens; experiment: Binding affinity to human TNFalpha receptor at 10 uM by radioligand displacement assay relative to control
[2] = biological target: Platelet-derived growth factor receptor (Homo sapiens) (UniProt P09619+P16234); experiment: Binding affinity to PDGF receptor (unknown origin) at 10 uM by radioligand displacement assay relative to control; assay type: protein-complex assay
[3] = biological target: Endothelin-1 receptor (Homo sapiens) (UniProt P25101); experiment: Binding affinity to human ETA receptor at 10 uM by radioligand displacement assay relative to control
[4] = biological target: Endothelin receptor type B (Homo sapiens) (UniProt P24530); experiment: Binding affinity to human ETB receptor at 10 uM by radioligand displacement assay relative to control
[5] = biological target: D(3) dopamine receptor (Homo sapiens) (UniProt P35462); experiment: Binding affinity to human dopamine D3 receptor at 10 uM by radioligand displacement assay relative to control
[6] = biological target: D(2) dopamine receptor (Homo sapiens) (UniProt P14416); experiment: Binding affinity to human dopamine D2S receptor at 10 uM by radioligand displacement assay relative to control
[7] = biological target: Gastrin/cholecystokinin type B receptor (Homo sapiens) (UniProt P32239); experiment: Binding affinity to human CCK2 receptor at 10 uM by radioligand displacement assay relative to control
[8] = biological target: Cholecystokinin receptor type A (Homo sapiens) (UniProt P32238); experiment: Binding affinity to human CCK1 receptor at 10 uM by radioligand displacement assay relative to control
[9] = biological target: Adrenergic receptor alpha-2 (Homo sapiens) (UniProt P08913+P18825+P18089); experiment: Binding affinity to human adrenergic alpha2 receptor at 10 uM by radioligand displacement assay relative to control
[10] = biological target: Alpha-2A adrenergic receptor (Homo sapiens) (UniProt P08913); experiment: Binding affinity to adrenergic alpha2 receptor (unknown origin) at 10 uM by radioligand displacement assay relative to control
[11] = biological target: Sigma non-opioid intracellular receptor 1 (Homo sapiens, UniProt Q99720); experiment: Binding affinity to sigma 1 receptor (unknown origin) at 10 uM by radioligand displacement assay
[12] = tested on: Mus musculus; experiment: Toxicity in ip dosed ICR mouse assessed as effect on motor performance measured within 30 secs by chimney test; assay type: organism-based; conditions: in vivo, 0.5 min
[13] = tested on: Mus musculus; experiment: Toxicity in ip dosed ICR mouse assessed as effect on motor coordination measured within 120 secs by rotarod test; assay type: organism-based; conditions: in vivo, 2 min
[14] = tested on: Mus musculus; experiment: Toxicity in ICR mouse assessed as effect on locomotor activity measured moved distance per 4 mins at 100 mg/kg, ip after 180 mins by open field test (reference value: 436 125 cm); assay type: organism-based; set-up: dose 100 mg/kg, route intraperitoneal; conditions: in vivo
[15] = tested on: Mus musculus; experiment: Toxicity in ICR mouse assessed as effect on locomotor activity measured moved distance per 4 mins at 1 mg/kg, ip after 180 mins by open field test (reference value: 436 125 cm); assay type: organism-based; set-up: dose 1 mg/kg, route intraperitoneal; conditions: in vivo
[16] = tested on: Mus musculus; experiment: Toxicity in ICR mouse assessed as effect on locomotor activity measured moved distance per 4 mins at 10 mg/kg, ip after 120 mins by open field test (reference value: 578 126 cm); assay type: organism-based; set-up: dose 10 mg/kg, route intraperitoneal; conditions: in vivo
[17] = tested on: Mus musculus; experiment: Toxicity in ICR mouse assessed as effect on locomotor activity measured moved distance per 4 mins at 100 mg/kg, ip after 30 mins by open field test (reference value: 1124 121 cm); assay type: organism-based; set-up: dose 100 mg/kg, route intraperitoneal; conditions: in vivo
[18] = tested on: Mus musculus; experiment: Cognitive enhancing effect in ICR mouse assessed as increase in retention latency at 10 mg/kg, ip administered 60 mins prior to testing measured after 24 hrs by passive avoidance test relative to control; assay type: functional; conditions: route intraperitoneal
[19] = biological target: Sigma non-opioid intracellular receptor 1 (Rattus norvegicus) (UniProt Q9R0C9); experiment: Positive allosteric modulation of Wistar rat sigma 1 receptor assessed as increase in electrically-stimulated vas deferens contraction at 10 uM after 10 mins
Summary of the method: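 Isolated rat vas deferens, proximal ~15 mm segments, in K-H buffer at 32 °C gassed […], with 1.0 g passive tension and a 60 min adaptation. Field-stimulated at 0.1 Hz, 1 ms, 50 V. Cumulative PRE-084 (1–100 µM) was given, then washout and a 30 min rest. Test compound 10 µM was added for 10 min before cumulative PRE-084. Response is % increase over baseline amplitude; n=6, mean ± SEM, paired t-test.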

[20] = biological target: Neurotensin receptor type 1 (Homo sapiens) (UniProt P30989); experiment: Binding affinity to NTS1 receptor (unknown origin) at 10 uM by radioligand displacement assay relative to control
[21] = biological target: Sodium-dependent serotonin transporter (Homo sapiens) (UniProt P31645); experiment: Binding affinity to human serotonin 5-HT transporter at 10 uM by radioligand displacement assay relative to control
[22] = organism: Homo sapiens; experiment: Binding affinity to GABA-gated chloride channel (unknown origin) at 10 uM by radioligand displacement assay relative to control
[23] = biological target: Somatostatin receptor type 1 (Homo sapiens) (UniProt P30872); experiment: Binding affinity to Somatostatin receptor type 1 (unknown origin) at 10 uM by radioligand displacement assay relative to control
[24] = biological target: 5-hydroxytryptamine receptor 6 (Homo sapiens) (UniProt P50406); experiment: Binding affinity to human 5-HT6 receptor at 10 uM by radioligand displacement assay relative to control
[25] = biological target: 5-hydroxytryptamine receptor 3A (Homo sapiens) (UniProt P46098); experiment: Binding affinity to human 5-HT3 receptor at 10 uM by radioligand displacement assay relative to control
[26] = biological target: 5-hydroxytryptamine receptor 2A (Homo sapiens) (UniProt P28223); experiment: Binding affinity to human 5-HT2A receptor at 10 uM by radioligand displacement assay relative to control
[27] = biological target: 5-hydroxytryptamine receptor 1A (Homo sapiens) (UniProt P08908); experiment: Binding affinity to human 5-HT1A receptor at 10 uM by radioligand displacement assay relative to control
[28] = organism: Homo sapiens; experiment: Binding affinity to P2X receptor (unknown origin) at 10 uM by radioligand displacement assay relative to control
[29] = biological target: Peroxisome proliferator-activated receptor gamma (Homo sapiens) (UniProt P37231); experiment: Binding affinity to human PPARgamma receptor at 10 uM by radioligand displacement assay relative to control
[30] = biological target: Vasoactive intestinal polypeptide receptor 1 (Homo sapiens) (UniProt P32241); experiment: Binding affinity to human VPAC1 receptor at 10 uM by radioligand displacement assay relative to control
[31] = biological target: Muscarinic acetylcholine receptor M4 (Homo sapiens) (UniProt P08173); experiment: Binding affinity to human muscarinic M4 receptor at 10 uM by radioligand displacement assay relative to control
[32] = biological target: Muscarinic acetylcholine receptor M3 (Homo sapiens) (UniProt P20309); experiment: Binding affinity to human muscarinic M3 receptor at 10 uM by radioligand displacement assay relative to control
[33] = biological target: Melatonin receptor type 1A (Homo sapiens) (UniProt P48039); experiment: Binding affinity to human ML1A receptor at 10 uM by radioligand displacement assay relative to control
[34] = biological target: Muscarinic acetylcholine receptor M1 (Homo sapiens) (UniProt P11229); experiment: Binding affinity to human muscarinic M1 receptor at 10 uM by radioligand displacement assay relative to control

Cholecystokinin receptor type A (Homo sapiens), sequence (P32238 whole entry): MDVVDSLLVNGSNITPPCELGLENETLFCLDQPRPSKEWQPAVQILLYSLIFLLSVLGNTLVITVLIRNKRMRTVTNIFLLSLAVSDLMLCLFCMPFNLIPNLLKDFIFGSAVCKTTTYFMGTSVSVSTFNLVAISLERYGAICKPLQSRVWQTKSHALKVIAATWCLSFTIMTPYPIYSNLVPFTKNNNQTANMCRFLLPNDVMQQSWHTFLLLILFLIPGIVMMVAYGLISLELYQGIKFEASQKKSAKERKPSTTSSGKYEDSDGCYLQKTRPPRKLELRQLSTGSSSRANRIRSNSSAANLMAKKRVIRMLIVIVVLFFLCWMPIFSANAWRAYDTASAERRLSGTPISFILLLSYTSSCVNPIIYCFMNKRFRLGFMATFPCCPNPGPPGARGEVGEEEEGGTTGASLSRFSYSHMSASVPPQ
Endothelin receptor type B (Homo sapiens), sequence (P24530 whole entry): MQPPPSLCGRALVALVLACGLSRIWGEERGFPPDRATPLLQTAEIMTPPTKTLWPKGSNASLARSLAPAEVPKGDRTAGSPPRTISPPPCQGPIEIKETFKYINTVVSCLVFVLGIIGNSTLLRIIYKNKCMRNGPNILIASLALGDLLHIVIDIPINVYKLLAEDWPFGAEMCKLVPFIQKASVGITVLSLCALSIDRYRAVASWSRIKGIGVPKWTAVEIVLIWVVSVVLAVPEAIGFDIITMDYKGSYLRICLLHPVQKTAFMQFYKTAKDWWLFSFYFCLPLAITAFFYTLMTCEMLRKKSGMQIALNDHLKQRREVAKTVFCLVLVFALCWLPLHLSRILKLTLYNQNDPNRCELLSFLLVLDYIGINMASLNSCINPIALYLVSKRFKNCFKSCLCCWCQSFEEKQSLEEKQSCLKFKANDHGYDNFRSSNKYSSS
Muscarinic acetylcholine receptor M4 (Homo sapiens), sequence (P08173 whole entry): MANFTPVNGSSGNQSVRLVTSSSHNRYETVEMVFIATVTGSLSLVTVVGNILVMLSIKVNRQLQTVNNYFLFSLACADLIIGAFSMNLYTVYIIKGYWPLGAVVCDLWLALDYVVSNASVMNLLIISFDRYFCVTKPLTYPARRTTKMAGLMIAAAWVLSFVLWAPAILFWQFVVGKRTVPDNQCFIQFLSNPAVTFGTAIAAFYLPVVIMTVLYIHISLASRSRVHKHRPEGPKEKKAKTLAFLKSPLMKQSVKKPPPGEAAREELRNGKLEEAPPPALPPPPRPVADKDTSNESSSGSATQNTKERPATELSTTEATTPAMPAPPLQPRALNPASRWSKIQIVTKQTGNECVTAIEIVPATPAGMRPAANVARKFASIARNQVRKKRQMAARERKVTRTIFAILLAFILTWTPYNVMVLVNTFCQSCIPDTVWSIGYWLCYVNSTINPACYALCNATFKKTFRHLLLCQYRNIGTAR
Neurotensin receptor type 1 (Homo sapiens), sequence (P30989 whole entry): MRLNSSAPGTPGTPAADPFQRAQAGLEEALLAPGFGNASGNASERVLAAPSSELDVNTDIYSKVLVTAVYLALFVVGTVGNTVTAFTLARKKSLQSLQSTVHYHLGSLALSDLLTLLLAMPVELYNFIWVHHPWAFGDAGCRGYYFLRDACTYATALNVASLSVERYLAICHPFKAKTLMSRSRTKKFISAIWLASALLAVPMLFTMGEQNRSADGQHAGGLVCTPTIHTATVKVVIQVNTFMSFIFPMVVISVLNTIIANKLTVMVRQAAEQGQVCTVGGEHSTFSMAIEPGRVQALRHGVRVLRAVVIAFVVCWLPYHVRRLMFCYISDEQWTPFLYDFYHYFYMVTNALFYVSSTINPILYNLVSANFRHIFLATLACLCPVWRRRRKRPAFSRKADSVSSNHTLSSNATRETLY
Sigma non-opioid intracellular receptor 1 (Rattus norvegicus), sequence (Q9R0C9 whole entry): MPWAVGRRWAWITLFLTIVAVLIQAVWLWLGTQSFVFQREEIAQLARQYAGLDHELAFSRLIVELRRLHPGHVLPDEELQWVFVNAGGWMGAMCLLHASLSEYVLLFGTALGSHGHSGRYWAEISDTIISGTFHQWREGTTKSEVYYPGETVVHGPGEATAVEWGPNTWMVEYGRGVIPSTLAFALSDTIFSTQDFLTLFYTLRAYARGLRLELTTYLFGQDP
Peroxisome proliferator-activated receptor gamma (Homo sapiens), sequence (P37231 whole entry): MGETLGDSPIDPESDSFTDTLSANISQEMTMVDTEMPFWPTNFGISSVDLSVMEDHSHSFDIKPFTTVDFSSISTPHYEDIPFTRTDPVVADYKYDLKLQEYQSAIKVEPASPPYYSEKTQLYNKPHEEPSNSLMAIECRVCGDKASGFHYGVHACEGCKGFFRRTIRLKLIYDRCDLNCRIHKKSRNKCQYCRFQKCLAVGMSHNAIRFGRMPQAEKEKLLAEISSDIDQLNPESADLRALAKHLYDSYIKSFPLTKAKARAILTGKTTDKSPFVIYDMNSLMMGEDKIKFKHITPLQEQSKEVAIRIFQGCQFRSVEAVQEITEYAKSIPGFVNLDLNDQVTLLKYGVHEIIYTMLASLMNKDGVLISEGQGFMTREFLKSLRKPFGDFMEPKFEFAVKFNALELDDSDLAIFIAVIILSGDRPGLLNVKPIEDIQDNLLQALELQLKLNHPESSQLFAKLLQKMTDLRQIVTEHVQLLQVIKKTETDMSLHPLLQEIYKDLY
Muscarinic acetylcholine receptor M3 (Homo sapiens), sequence (P20309 whole entry, looked up): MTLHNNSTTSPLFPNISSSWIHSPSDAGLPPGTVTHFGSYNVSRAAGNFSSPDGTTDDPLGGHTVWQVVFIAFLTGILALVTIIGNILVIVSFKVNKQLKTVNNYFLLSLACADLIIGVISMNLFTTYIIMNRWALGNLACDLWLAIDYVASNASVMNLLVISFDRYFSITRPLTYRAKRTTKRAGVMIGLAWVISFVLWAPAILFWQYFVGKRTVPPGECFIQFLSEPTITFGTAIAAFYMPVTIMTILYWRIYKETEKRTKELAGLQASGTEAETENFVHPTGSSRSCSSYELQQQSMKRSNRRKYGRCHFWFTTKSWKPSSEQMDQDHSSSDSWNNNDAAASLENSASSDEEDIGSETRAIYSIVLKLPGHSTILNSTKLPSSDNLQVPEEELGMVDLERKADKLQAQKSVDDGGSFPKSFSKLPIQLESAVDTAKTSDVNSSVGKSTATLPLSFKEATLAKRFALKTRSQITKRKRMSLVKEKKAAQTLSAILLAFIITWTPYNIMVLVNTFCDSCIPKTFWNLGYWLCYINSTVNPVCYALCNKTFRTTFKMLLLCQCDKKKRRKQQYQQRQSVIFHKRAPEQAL
Gastrin/cholecystokinin type B receptor (Homo sapiens), sequence (P32239 whole entry): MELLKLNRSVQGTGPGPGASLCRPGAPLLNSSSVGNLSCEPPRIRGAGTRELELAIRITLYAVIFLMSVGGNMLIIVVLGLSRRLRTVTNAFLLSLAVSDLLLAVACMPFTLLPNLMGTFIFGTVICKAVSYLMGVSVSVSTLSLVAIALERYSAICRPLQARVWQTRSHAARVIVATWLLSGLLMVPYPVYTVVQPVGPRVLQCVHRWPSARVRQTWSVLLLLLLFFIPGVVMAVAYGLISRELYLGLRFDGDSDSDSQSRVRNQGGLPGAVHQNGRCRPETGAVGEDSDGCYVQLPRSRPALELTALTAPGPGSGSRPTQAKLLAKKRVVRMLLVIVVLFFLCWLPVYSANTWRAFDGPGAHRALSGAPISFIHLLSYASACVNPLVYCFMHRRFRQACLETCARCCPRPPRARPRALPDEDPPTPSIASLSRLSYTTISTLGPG
5-hydroxytryptamine receptor 6 (Homo sapiens), sequence (P50406 whole entry): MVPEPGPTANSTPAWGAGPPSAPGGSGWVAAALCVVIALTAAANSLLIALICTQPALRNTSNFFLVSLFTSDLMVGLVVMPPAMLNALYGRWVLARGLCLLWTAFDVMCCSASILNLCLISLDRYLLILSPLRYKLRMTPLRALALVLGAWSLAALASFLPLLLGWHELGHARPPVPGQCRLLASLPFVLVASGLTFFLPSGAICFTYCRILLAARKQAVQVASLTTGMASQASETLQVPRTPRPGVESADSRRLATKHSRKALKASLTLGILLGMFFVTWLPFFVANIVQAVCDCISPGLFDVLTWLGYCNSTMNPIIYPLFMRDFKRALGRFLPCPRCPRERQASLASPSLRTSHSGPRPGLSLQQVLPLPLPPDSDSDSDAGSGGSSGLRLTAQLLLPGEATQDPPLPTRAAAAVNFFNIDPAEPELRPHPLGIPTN
D(3) dopamine receptor (Homo sapiens), sequence (P35462 whole entry): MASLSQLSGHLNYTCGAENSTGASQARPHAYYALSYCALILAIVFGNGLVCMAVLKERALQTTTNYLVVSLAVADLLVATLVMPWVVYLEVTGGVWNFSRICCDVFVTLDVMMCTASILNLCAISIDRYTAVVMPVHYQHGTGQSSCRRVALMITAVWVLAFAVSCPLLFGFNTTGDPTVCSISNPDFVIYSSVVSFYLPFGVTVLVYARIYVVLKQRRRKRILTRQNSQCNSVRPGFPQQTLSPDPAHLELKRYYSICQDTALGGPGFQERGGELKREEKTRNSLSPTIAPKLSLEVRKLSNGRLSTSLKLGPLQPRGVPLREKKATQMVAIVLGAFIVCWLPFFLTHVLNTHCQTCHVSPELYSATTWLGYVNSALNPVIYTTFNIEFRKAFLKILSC
Alpha-2A adrenergic receptor (Homo sapiens), sequence (P08913 whole entry): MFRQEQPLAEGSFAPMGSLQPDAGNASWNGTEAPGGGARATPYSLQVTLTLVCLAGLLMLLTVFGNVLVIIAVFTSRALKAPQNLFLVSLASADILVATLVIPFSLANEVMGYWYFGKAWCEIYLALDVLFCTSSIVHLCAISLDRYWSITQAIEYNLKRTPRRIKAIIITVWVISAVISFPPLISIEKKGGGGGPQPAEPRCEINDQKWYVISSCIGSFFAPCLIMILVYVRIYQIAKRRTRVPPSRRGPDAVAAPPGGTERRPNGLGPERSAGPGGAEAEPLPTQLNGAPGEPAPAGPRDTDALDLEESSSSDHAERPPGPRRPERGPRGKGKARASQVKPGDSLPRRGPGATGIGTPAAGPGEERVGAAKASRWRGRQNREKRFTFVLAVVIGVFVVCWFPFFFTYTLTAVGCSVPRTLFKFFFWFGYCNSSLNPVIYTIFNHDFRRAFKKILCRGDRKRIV

## C[C@H]1[C@@H](c2ccccc2)CC(=O)N1CC(N)=O
[1]
  inhibition: -3%
[2]
  inhibition: -6%
[3]
  inhibition: -2%
[4]
  inhibition: 2%
[5]
  inhibition: 7%
[6]
  inhibition: 5%
[7]
  inhibition: 8%
[8]
  inhibition: 9%
[9]
  inhibition: -2%
[10]
  inhibition: -4%
[11]
  Activity: inactive
[12]
  ED50: 349 mg/kg
[13]
  ED50: 453 mg/kg
[14]
  Activity: 450 cm
[15]
  Activity: 559 cm
[16]
  Activity: 472 cm
[17]
  Activity: 1076 cm
[18]
  Activity: 211%
[19]
  Activity: inactive
[20]
  inhibition: -3%
[21]
  inhibition: 5%
[22]
  inhibition: -3%
[23]
  inhibition: -5%
[24]
  inhibition: -10%
[25]
  inhibition: -1%
[26]
  inhibition: 5%
[27]
  inhibition: -4%
[28]
  inhibition: 6%
[29]
  inhibition: -9%
[30]
  inhibition: -2%
[31]
  inhibition: -3%
[32]
  inhibition: -7%
[33]
  inhibition: -6%
[34]
  inhibition: -4%
